One may read the pKb as the Kb on a negative log10 scale, so that one unit is a factor of ten. A high value points to a low Kb. The Ki is the equilibrium dissociation constant of an inhibitor or competing ligand from its target. High values mean weaker binding, low ones tighter binding.

The values that follow come from ChEMBL document CHEMBL1132183 (J Med Chem, 1999).

A value given as a limit tells only on which side of the number the result lay.

For assay [1], the target named is T1, 5-hydroxytryptamine receptor 1A (Homo sapiens) (UniProt P08908).
T1 sequence (whole entry): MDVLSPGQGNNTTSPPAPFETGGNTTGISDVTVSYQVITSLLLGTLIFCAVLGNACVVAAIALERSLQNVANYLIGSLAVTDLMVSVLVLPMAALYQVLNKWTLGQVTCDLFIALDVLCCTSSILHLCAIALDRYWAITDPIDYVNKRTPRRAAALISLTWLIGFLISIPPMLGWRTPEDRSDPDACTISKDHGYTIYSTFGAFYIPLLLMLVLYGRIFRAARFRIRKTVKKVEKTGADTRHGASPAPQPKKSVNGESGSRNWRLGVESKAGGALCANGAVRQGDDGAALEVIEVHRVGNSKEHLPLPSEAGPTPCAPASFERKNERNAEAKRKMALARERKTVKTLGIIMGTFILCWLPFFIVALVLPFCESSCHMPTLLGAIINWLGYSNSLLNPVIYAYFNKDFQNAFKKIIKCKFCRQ
Briefly: Agonist efficacy on 5-hydroxytryptamine 1A receptor subtype. It is filed as functional. A digest of the protocol: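 [35S]GTPγS binding in membranes of HeLa cells stably expressing human 5-HT1A, in 20 mM HEPES, 3 mM MgSO4, 120 mM NaCl pH 7.4. Preincubation 20 min at 30 °C with 30 μM GDP and drug (0.1 nM–100 μM), then 150–250 pM [35S]GTPγS for 30 min at 30 °C. Stimulation above basal was scaled to the 5-HT maximum (100%). Emax and pD2 came from curve fits; triplicate, 2–3 sessions.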

The target of assay [2] is T2, Alpha-1D adrenergic receptor (Rattus norvegicus) (UniProt P23944).
T2 sequence (whole entry): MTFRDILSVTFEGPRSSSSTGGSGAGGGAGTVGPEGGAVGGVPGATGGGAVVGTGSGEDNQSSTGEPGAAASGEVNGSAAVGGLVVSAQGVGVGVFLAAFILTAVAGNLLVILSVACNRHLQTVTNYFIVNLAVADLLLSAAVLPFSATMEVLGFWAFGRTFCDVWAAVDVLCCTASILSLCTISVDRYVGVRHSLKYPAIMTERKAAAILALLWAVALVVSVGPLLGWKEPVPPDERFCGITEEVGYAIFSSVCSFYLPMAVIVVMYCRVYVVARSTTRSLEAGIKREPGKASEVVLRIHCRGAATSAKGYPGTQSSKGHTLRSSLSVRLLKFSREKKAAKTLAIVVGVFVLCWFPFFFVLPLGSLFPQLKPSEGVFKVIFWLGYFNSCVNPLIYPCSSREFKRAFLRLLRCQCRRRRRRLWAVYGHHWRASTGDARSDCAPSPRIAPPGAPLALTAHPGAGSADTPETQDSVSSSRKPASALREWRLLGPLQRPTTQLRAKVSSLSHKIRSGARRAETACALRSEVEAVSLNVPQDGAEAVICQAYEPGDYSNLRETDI
Description: Alpha-1D adrenergic receptor subtype blocking activity (antagonism) against (-)-noradrenaline-induced contraction of rat thoracic aorta. It is filed as functional, tissue-based. A digest of the protocol: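 Helicoidal strips of rat thoracic aorta under 1 g tension, bath with 0.01 μM desipramine and 1 μM (±)-propranolol, equilibrated ≥1 h. Cumulative (–)-noradrenaline curves at 30-min intervals: first two discarded, third as control, fourth after 30-min antagonist exposure. pKb by Arunlakshana–Schild from EC50 dose ratios at 2–3 antagonist concentrations, each tested four times.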

In assay [3] the target is D(2) dopamine receptor (Rattus norvegicus, UniProt P61169). Briefly: Displacement of [3H]spiperone from rat brain Dopamine receptor D2. The procedure, abridged:
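Striata from male Sprague–Dawley rats homogenized in Tris-HCl pH 7.4. Buffer held 10 μM pargiline, 0.1% ascorbic acid, 120 mM NaCl, 5 mM KCl, 2 mM CaCl2, 1 mM MgCl2. Incubated with 0.2–0.6 nM [3H]spiperone for 15 min at 37 °C. Nonspecific binding defined with 1 μM (+)-butaclamol. Filtration, scintillation counting. Ki by Cheng–Prusoff.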
For orientation: In a radioligand displacement assay an active substance lowers the binding of a labelled ligand.

Assay [4] has as its target T3, Alpha-1D adrenergic receptor (Homo sapiens, UniProt P25100).
T3 sequence (P25100 whole entry): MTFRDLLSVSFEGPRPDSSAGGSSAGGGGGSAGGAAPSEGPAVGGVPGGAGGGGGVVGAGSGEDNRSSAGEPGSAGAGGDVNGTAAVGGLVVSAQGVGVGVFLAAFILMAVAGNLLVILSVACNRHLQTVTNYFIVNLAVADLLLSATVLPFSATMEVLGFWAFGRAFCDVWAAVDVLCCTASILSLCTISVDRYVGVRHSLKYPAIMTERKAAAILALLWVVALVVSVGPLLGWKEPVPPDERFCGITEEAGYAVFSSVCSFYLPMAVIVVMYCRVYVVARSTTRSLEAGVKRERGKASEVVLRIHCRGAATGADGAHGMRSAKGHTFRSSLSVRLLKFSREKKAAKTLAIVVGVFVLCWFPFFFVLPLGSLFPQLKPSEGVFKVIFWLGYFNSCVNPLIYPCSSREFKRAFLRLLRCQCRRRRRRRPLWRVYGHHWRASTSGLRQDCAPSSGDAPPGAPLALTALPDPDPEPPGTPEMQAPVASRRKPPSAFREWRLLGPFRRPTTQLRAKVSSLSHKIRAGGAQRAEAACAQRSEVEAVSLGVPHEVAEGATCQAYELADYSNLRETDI
Description: Displacement of [3H]prazosin from human cloned Alpha-1D adrenergic receptor. A digest of the protocol: (§1)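 CHO cells stably transfected with each human α1 subtype; 30 μg membrane protein in 50 mM Tris-HCl pH 7.4 with 0.1–0.4 nM [3H]prazosin, 30 min at 25 °C. Competitors 1 pM–10 μM. Nonspecific binding defined with 10 μM phentolamine. Filtration, scintillation counting. Ki by Cheng–Prusoff; 2–3 experiments in triplicate.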

For assay [5], the target named is T4, Alpha-1B adrenergic receptor (Homo sapiens, UniProt P35368).
T4 sequence (P35368 whole entry): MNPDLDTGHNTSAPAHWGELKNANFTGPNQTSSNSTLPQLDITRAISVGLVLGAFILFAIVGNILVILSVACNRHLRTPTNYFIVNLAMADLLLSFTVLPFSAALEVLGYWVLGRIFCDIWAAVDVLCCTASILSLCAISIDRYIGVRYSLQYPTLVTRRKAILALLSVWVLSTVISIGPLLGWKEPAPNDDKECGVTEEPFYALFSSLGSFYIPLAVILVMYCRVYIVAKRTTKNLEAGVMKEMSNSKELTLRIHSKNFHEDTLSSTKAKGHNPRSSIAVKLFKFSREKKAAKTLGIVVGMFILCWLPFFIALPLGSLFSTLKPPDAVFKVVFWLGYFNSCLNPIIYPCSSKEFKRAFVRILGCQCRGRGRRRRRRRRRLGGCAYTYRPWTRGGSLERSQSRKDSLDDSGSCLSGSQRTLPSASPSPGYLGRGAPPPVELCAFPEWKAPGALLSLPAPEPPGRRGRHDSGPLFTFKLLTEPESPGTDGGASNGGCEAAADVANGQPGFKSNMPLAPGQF
Description: Displacement of [3H]prazosin from human cloned Alpha-1B adrenergic receptor. A digest of the protocol:
as §1

Chain of D(2) dopamine receptor (P61169 whole entry): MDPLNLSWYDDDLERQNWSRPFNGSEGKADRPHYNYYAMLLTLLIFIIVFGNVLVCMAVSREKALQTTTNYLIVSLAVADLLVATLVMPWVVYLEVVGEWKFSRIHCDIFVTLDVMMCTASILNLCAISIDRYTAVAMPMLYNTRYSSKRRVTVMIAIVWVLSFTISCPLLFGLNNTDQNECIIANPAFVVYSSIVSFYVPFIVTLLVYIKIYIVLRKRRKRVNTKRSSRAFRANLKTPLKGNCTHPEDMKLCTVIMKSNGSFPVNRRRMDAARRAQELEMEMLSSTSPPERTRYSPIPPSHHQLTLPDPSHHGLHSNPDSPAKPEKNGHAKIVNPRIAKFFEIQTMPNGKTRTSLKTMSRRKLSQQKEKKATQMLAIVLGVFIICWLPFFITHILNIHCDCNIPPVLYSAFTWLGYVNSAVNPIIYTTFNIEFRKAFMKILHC

With `O[C@@H]1[C@H](NC[C@H]2COc3ccccc3O2)CC[C@H]1Oc1ccccc1`, in assay [1], the Max was 100%. The negative logarithm of the Kb (pKb) in assay [2] amounted to 8.17. In addition, in assay [3], the inhibition constant (Ki) was 2400 nM.

With `O[C@H]1[C@@H](NC[C@H]2COc3ccccc3O2)CC[C@@H]1Oc1ccccc1`, the Max in assay [1] came out at 82%. Also, the inhibition constant Ki in assay [4] is 200 nM; in assay [5], 1820 nM; in assay [3], 2400 nM. The molecule further came in with a pKb in assay [2] of 6.92.

In the case of `O[C@@H]1[C@H](NC[C@@H]2COc3ccccc3O2)CC[C@H]1Oc1ccccc1`, in assay [1], the Max is 23%. Moreover, the inhibitory constant (Ki) is 16.2 nM in assay [4], 93.3 nM in assay [5] and 6170 nM in assay [3]. The pKb in assay [2] was found to be 7.78.

Turning to `O[C@H]1[C@@H](NC[C@@H]2COc3ccccc3O2)CC[C@@H]1Oc1ccccc1`, in assay [1], the Max was 96%. For the same molecule, the values for the inhibition constant (Ki) in assay [4], in assay [5] and in assay [3] were 933 nM, more than 1000 nM and 1120 nM, respectively. Further, in assay [2], the pKb worked out at 6.65.
